Measurements published in paper PMC10443334 (Microbial Biotechnology, 2023).
Where a SMILES comes first, the peptide text is derived from it. Bridges are numbered along the chain shown (N, C = ends). [ ]: non-standard residue; d: D form. The star is where a group is joined. X1 = CC[C@H](C)CCCCC(=O)*; Dab = NCC[C@H](N)C(=O)O

How the values were obtained:
THP-1 cells [1] = test: NF-κB activation western blot; format: cell-based, human; settings: TAK242 1 μM (infection) or 100 nM (LPS) for 1 h
Procedure, shortened: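 THP-1 cells were differentiated with PMA (10 ng/mL, 48 h). For infection, cells got TAK242 1 μM for 1 h, then washed log-phase BL21/pEmpty or BL21/pMCR-1 at MOI 50 in serum-free medium with kanamycin and IPTG for 4 h. For LPS, cells got TAK242 100 nM for 1 h, then purified LPS (1 μg/mL) for 4 h. Cell extracts were western blotted and relative band levels quantified.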

BL21/pMCR-1 [2] = test: Microdilution MIC/MBC; format: cell-based, E. coli; settings: MIC ratio BL21/pMCR-1 vs BL21/pEmpty
Procedure, shortened: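 Broth microdilution MIC/MBC followed CLSI. Strains were E. coli BL21 carrying pET28a-mcr-1 or empty pET28a, grown in LB (pH 7.2–7.4) with 50 μg/mL kanamycin. MCR-1 expression was induced with 0.5 mM IPTG at 37°C with shaking at 220 rpm.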

BL21/pMCR-1 [3] = test: Time-killing kinetics; format: cell-based, E. coli; settings: 16 μg/mL, 1 × 10^5 CFU/mL, IPTG, 37°C, agar plate dilution count
Procedure, shortened: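 Suspensions of IPTG-induced BL21/pMCR-1 (1 × 10^5 CFU/mL) were sub-cultured into tubes with IPTG, with or without test compound at 4 × MIC, at 37°C. Viable counts were taken by agar plate dilution at fixed time intervals. Data are mean ± SD from three independent experiments.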

THP-1 cells [4] = test: LDH release and caspase 1 western blot after OMV stimulation; format: cell-based, human; settings: Wed 50 μM pre-treatment for 2 h, OMVs 20 μg protein/mL
Procedure, shortened: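 PMA-differentiated (10 ng/mL, 48 h) THP-1 macrophages were pre-treated with DMSO or 50 μM Wed, then exposed to OMVs (20 μg protein/mL) for 4 h at 37°C, 5% CO2. OMVs came from 8 h LB culture supernatants, filtered, concentrated on 100-kDa filters and pelleted at 150,000 g for 3 h. LDH in media was read by kit as % of 0.1% Triton X-100 lysis; lysates were western blotted with chemiluminescent quantitation.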

`CCOC(=O)C1=CCCC[C@H]1S(=O)(=O)Nc1ccc(F)cc1Cl` [TAK242, Resatorvid] was tested, and the “p-P65 and p-IκB after infection or LPS stimulation” value (THP-1 cells [1]) was “inhibited”.

With `CC[C@H](C)CCCCC(=O)N[C@@H](CCN)C(=O)N[C@H](C(=O)N[C@@H](CCN)C(=O)N[C@H]1CCNC(=O)[C@H]([C@@H](C)O)NC(=O)[C@H](CCN)NC(=O)[C@H](CCN)NC(=O)[C@H](CC(C)C)NC(=O)[C@@H](Cc2ccccc2)NC(=O)[C@H](CCN)NC1=O)[C@@H](C)O` [polymyxin B, Polymyxin B sulphate] (X1-[Dab]T[Dab][Dab][Dab][dF]L[Dab][Dab]T; lactam 4-C (inferred); N-terminus assumed) the “increase of MIC against BL21/pMCR-1 compared to BL21/pEmpty” value (BL21/pMCR-1 [2]) was 8 fold and the “time to eradicate all bacteria (time-kill kinetics)” value (BL21/pMCR-1 [3]) was 4 h.

`COc1cc(O)c2c(c1)oc(=O)c1c3cc(O)c(O)cc3oc21` [Wed, wedelolactone] was tested, and the “macrophage cell death and caspase-1 processing after OMV stimulation” value (THP-1 cells [4]) was “markedly reduced”.
